The source made the active and inactive calls. No cut-off for these calls is given here.
Assays:
[1] = molecular target: T1, Tyrosine-protein phosphatase non-receptor type 1 (Homo sapiens) (UniProt P18031); experiment: Reversible inhibition of human N-terminal His6-tagged PTP1B catalytic domain (1 to 298 residues) expressed in Escherichia coli strain Rosetta2 (DE3) at 10 times IC50 using DiFMUP as substrate preincubated for 30 mins followed by 100 fold compound dilution and substrate addition measured for 60 mins fluorescence assay
T1 sequence (whole entry): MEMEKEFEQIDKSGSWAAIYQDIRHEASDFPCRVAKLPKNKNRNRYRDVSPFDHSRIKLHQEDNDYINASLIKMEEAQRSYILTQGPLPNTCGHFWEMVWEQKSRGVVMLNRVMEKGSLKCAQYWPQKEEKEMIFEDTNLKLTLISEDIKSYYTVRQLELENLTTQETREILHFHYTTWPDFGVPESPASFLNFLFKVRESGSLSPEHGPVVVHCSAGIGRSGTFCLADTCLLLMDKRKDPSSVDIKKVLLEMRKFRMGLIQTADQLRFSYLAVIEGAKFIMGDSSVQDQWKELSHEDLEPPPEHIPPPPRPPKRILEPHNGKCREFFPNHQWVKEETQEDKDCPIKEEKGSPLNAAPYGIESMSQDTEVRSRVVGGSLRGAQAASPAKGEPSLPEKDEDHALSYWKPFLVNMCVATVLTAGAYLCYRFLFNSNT

[2] = molecular target: T1, Tyrosine-protein phosphatase non-receptor type 1 (Homo sapiens); experiment: Inhibition of human N-terminal His6-tagged PTP1B catalytic domain (1 to 393 residues) expressed in Escherichia coli strain Rosetta2 (DE3) using DiFMUP as substrate preincubated for 10 mins followed by substrate addition and measured after 10 mins in presence of 10 fold higher enzyme concentration by fluorescence assay
Procedure, shortened: (§1)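 DiFMUP IC50 assay (1 nM enzyme, 10 min preincubation, substrate at Km, 37 °C, ex 358/em 455 nm), repeated as an aggregation check under three altered conditions: 10-fold enzyme (10 nM), 0.05% Tween 20, or 0.1 mg/mL BSA in buffer.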

[3] = molecular target: Receptor-type tyrosine-protein phosphatase epsilon (Homo sapiens, UniProt P23469); experiment: Inhibition of human PTPRE (107 to 707 residues) expressed in Escherichia coli strain BL21(DE3) using DiFMUP as substrate preincubated for 10 mins followed by substrate addition and measured after 10 mins by fluorescence assay
Procedure, shortened: (§2)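 Selectivity panel on enzymes expressed in E. coli BL21(DE3), purified by nickel affinity then size exclusion. DiFMUP fluorescence assay run as for PTP1B/TCPTP, with per-enzyme conditions in a supplementary table; nonlinear regression for IC50; three independent experiments.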

[4] = system: Mus musculus; experiment: Antiobesity activity in high fat diet-induced obese Ptpn1fl/fl null C57BL/6 mouse assessed as reduction in body weight at 100 ug/kg, ip for 10 consecutive days; assay type: functional, organism-based
Procedure, shortened: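 Male Ptpn1fl/fl, Ptpn2fl/fl or double-floxed mice: chow 8 weeks, then high-fat diet (45% energy from fat) 12 weeks. Bilateral intra-ARC stereotaxic injection of rAAV-CMV-Cre-GFP or rAAV-CMV-GFP, 100 nL/side. After 2 weeks recovery, vehicle or 100 μg/kg ip daily at 6 pm for 10 days; body weight tracked; two-way repeated-measures ANOVA with Tukey test; means ± SEM.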

[5] = molecular target: T2, Tyrosine-protein phosphatase non-receptor type 1 (Homo sapiens, UniProt P18031); experiment: Inhibition of human N-terminal His6-tagged PTP1B catalytic domain (1 to 298 residues) expressed in Escherichia coli strain Rosetta2 (DE3) using DiFMUP as substrate preincubated for 10 mins followed by substrate addition and measured after 10 mins by fluorescence assay
T2 sequence (P18031 whole entry): T1 sequence (whole entry)
Procedure, shortened: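 Tag-cleaved, SEC-purified enzyme at 1 nM, preincubated 10 min with compound at 15 concentrations from 0–500 μM (5% DMSO final) in 25 mM Bis-Tris propane pH 7.5, 50 mM NaCl, 2 mM EDTA. DiFMUP added at each construct's Km (10, 7, 10, 9 μM for PTP1B1−298, PTP1B1−393, TCPTP1−296, TCPTP1−336). Read ex 358/em 455 nm continuously 10 min at 37 °C; triplicate; log(inhibitor)-response fit.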

[6] = molecular target: T3, Tyrosine-protein phosphatase non-receptor type 2 (Homo sapiens) (UniProt P17706); experiment: Inhibition of human N-terminal His6-tagged TCPTP catalytic domain (1 to 336 residues) expressed in Escherichia coli strain Rosetta2 (DE3) using DiFMUP as substrate preincubated for 10 mins followed by substrate addition and measured after 10 mins in presence of 0.1 mg/ml BSA by fluorescence assay; procedure, shortened: as §1
T3 sequence (whole entry): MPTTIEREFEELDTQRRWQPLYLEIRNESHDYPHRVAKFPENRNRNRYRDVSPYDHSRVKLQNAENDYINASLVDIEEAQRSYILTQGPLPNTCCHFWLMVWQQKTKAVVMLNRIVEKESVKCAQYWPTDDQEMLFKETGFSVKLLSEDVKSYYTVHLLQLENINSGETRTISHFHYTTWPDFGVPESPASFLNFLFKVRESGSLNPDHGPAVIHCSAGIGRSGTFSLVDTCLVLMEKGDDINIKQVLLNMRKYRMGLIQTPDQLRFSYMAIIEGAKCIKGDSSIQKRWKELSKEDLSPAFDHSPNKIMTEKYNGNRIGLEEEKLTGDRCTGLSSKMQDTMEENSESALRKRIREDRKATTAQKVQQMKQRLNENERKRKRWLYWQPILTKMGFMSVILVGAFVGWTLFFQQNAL

[7] = molecular target: Phosphatidylinositol 3,4,5-trisphosphate 3-phosphatase and dual-specificity protein phosphatase PTEN (Homo sapiens, UniProt P60484); experiment: Inhibition of human PTEN (1 to 403 residues) expressed in Escherichia coli strain BL21(DE3) using DiFMUP as substrate preincubated for 10 mins followed by substrate addition and measured after 10 mins by fluorescence assay
[8] = molecular target: T4, Tyrosine-protein phosphatase non-receptor type 11 (Homo sapiens, UniProt Q06124); experiment: Inhibition of human SHP2 (246 to 527 residues) expressed in Escherichia coli strain BL21(DE3) using DiFMUP as substrate preincubated for 10 mins followed by substrate addition and measured after 10 mins by fluorescence assay; procedure, shortened: as §2
T4 sequence (Q06124 whole entry): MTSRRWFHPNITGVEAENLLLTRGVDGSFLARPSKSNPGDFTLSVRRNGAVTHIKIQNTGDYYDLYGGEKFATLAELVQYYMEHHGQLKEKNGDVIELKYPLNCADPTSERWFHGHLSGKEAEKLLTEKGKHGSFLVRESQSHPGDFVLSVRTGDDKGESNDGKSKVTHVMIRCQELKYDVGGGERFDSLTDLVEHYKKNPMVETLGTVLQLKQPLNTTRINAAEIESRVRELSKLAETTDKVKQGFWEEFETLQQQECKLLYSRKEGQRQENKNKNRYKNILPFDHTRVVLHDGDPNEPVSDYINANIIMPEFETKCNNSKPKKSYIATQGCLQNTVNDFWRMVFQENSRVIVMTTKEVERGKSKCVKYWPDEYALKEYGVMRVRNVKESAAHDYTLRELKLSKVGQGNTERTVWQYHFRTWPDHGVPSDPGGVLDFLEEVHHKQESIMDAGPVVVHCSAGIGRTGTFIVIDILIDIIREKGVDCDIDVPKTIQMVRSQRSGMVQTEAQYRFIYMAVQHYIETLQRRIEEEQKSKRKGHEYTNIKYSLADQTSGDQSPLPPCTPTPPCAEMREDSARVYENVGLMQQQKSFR

Chain of Receptor-type tyrosine-protein phosphatase epsilon (P23469 whole entry, the tested form may be a part): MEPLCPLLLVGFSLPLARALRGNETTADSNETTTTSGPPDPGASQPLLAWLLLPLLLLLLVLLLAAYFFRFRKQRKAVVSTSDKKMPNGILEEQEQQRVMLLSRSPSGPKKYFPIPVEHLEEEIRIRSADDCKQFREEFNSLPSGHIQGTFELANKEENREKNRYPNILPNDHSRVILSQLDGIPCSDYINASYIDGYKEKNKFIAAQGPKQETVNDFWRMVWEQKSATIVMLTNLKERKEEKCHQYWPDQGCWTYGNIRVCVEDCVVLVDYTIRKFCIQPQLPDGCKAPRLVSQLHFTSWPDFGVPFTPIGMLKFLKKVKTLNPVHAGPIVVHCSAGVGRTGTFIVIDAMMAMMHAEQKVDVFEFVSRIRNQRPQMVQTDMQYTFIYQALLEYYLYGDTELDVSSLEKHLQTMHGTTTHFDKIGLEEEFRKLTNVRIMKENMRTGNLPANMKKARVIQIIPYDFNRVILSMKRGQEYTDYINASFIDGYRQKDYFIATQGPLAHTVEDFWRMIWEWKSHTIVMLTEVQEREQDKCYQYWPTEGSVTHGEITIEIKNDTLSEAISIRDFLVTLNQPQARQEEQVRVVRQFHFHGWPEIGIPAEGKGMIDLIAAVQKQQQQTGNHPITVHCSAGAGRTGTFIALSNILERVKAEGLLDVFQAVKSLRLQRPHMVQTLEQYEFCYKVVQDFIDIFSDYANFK
Chain of Phosphatidylinositol 3,4,5-trisphosphate 3-phosphatase and dual-specificity protein phosphatase PTEN (P60484 whole entry, the tested form may be a part): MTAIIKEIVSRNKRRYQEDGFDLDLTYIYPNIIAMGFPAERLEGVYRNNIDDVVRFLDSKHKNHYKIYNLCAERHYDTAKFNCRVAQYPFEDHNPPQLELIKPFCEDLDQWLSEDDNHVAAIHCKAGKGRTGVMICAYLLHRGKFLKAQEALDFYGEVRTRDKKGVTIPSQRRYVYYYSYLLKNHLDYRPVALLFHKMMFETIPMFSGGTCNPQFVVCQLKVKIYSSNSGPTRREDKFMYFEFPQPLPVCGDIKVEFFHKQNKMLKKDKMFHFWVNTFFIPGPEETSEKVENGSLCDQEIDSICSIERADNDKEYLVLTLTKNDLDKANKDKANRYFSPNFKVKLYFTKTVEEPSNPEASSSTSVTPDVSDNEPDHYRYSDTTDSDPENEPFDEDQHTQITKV

Q: `CC1=C(O)C(=O)C=C2C1=CC=C1[C@@]2(C)CC[C@@]2(C)[C@@H]3C[C@](C)(C(=O)O)CC[C@]3(C)CC[C@]12C` [CELASTROL] was tested. Which inhibition [1] did it give?
A: The inhibition was “Active”.

Q: And the inhibition [2]?
A: The inhibition was “Active”.

Q: And the IC50 [3]?
A: The IC50 was over 500 µM.

Q: And the Activity [4]?
A: The Activity was “Active”.

Q: And the IC50 [5]?
A: Its IC50 is 4.8 µM.

Q: And the inhibition [6]?
A: The inhibition was “Active”.

Q: And the IC50 [7]?
A: Its IC50 is 13.3 µM.

Q: And the IC50 [8]?
A: Its IC50 is 4.1 µM.
